Source: PMC7388746 (Toxicon : official journal of the International Society on …, 2020)
Positions of bridges follow the written chain, without caps; N, C: chain ends. Residues, ends and D or L forms follow the SMILES beside them.

Legend:
TRPV1 [1] = settings: cited from earlier work
TRPV1 [2] = settings: animal studies, ref Kaszas et al., 2012, Lebovitz et al.; cited from earlier work
[3] = target: T1, TRPV1 channels expressed in HEK293T cells (murine TRPV1, E571A, C-terminal eYFP) (Mus musculus, UniProt Q704Y3, E571A); test: Patch-clamp activation of TRPV1, extracellular perfusion; type: cell-based
T1 sequence (Q704Y3 whole entry E571A, the tested form may be a part): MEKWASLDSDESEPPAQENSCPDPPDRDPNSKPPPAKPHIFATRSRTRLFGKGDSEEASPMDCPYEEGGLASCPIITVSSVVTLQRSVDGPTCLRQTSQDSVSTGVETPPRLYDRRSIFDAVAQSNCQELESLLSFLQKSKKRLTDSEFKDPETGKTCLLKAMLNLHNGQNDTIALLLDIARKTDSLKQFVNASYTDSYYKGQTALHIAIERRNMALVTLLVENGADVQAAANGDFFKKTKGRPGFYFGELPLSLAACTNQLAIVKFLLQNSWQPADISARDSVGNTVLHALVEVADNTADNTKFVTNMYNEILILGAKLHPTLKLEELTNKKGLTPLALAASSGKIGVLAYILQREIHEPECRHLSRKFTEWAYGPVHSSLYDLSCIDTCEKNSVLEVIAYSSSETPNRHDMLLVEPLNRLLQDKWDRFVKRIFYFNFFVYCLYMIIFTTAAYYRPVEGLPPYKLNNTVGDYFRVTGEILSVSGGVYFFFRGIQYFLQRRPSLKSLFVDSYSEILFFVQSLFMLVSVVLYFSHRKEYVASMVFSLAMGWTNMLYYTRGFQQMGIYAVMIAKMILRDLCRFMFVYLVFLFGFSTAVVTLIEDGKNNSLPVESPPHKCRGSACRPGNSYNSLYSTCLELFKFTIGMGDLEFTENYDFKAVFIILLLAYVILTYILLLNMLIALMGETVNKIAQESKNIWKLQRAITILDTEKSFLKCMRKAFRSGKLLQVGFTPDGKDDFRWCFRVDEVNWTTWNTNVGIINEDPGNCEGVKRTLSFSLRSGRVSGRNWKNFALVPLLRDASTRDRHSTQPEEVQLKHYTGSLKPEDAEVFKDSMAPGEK

[4] = target: T1, TRPV1 channels expressed in HEK293T cells (murine TRPV1, E571A, C-terminal eYFP); test: Inside-out patch-clamp of TRPV1, intracellular perfusion; type: cell-based
TRPV2 = test: Whole-cell patch-clamp of TRPV2; type: cell-based; settings: n = 4
Method in brief: (§1)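 Channels transiently expressed in HEK293T cells (DMEM, 10% FBS, 37 °C, 5% CO2; Lipofectamine 3000) and recorded 24–48 h after transfection. Whole-cell, ~4 MΩ pipettes, 60% series-resistance compensation. Bath and pipette: 130 mM NaCl, 10 mM glucose, 0.2 mM EDTA, 3 mM HEPES pH 7.2. Sampled 10 kHz, filtered 2.9 kHz, 22 °C, rapid gravity perfusion. Mean ± SEM.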

TRPV3 = test: Whole-cell patch-clamp of TRPV3; type: cell-based; settings: n = 4
Method in brief: as §1

[5] = target: T1, TRPV1 channels expressed in HEK293T cells (murine TRPV1, E571A, C-terminal eYFP); test: TRPV1 desensitization on prolonged application and recovery; type: cell-based; settings: RhTx2 300 μM vs RhTx 10 μM
[6] = target: T1, TRPV1 channels expressed in HEK293T cells (murine TRPV1, E571A, C-terminal eYFP); test: Single-channel recording of TRPV1; type: cell-based; settings: outside-out; 300 μM RhTx2, on first perfusion

## CC[C@H](C)[C@H](NC(=O)[C@@H]1CSSC[C@@H]2NC(=O)[C@H]([C@@H](C)O)NC(=O)[C@H](C(C)C)NC(=O)CNC(=O)[C@H](CC(N)=O)NC(=O)[C@@H](NC(=O)[C@@H]3CCCN3C(=O)[C@H](CC(N)=O)NC(=O)[C@H](CC(N)=O)NC(=O)[C@@H](N)CC(C)C)CSSC[C@H](NC(=O)[C@H](CCCNC(=N)N)NC(=O)[C@H](Cc3ccc(O)cc3)NC(=O)CNC(=O)[C@H](CO)NC(=O)[C@@H]3CCCN3C2=O)C(=O)N[C@@H](CO)C(=O)N[C@@H]([C@@H](C)CC)C(=O)N[C@@H](C(C)C)C(=O)N[C@@H](CC(=O)O)C(=O)N[C@@H](CCCCN)C(=O)N[C@@H](CCC(N)=O)C(=O)N1)C(=O)N[C@@H](CCCCN)C(=O)N[C@@H](CCCCN)C(=O)N[C@@H](CCC(=O)O)C(=O)O [RhTx] (H-LNNPCNGVTCPSGYRCSIVDKQCIKKE-OH; disulfide 5-16, 10-23; N-terminus and C-terminus assumed)
TRPV1 [1]; ref Yang et al., 2015, Luo et al., 2019
  mechanism of TRPV1 desensitization, literature (in words): mechanistically similar to the heat desensitization
TRPV1 [1]; ref Yang et al., 2015
  TRPV1 activation, literature (in words): strongly activates TRPV1
  binding site on TRPV1, literature (in words): binds to the outer pore region above the pore helix

## CCOC(=O)C1=C(c2ccccc2)NC(C)=C(C(=O)SCCOC)C1CC (stereo not drawn) [MRS1477]
TRPV1 [1]; ref Kaszas et al., 2012, Lebovitz et al.
  TRPV1 allosteric modulation, literature (in words): positively and allosterically modulate the ligand activation of TRPV1
TRPV1 [2]
  analgesic effect and side effects, literature (in words): analgesic effects without side effects such as hyperthermia

## Oc1cc2c(cc1O)CN(C(=S)NCCc1ccc(Cl)cc1)CCC2 [capsazepine]
[3]
  block of RhTx2 activation of TRPV1 (in words): cannot be blocked
TRPV1 [1]; ref Cao et al., 2013, Yang et al., 2015
  mode of inhibition vs capsaicin, literature (in words): competitive inhibitor

## COc1cc(CNC(=O)CCCC/C=C/C(C)C)ccc1O [capsaicin]
[4]
  TRPV1 activation by intracellular application (in words): robustly activated

## CC[C@H](C)[C@H](NC(=O)[C@@H]1CSSC[C@@H]2NC(=O)[C@H]([C@@H](C)O)NC(=O)[C@H](C(C)C)NC(=O)CNC(=O)[C@H](CC(N)=O)NC(=O)[C@@H](NC(=O)[C@@H]3CCCN3C(=O)[C@H](CC(N)=O)NC(=O)[C@H](CC(N)=O)NC(=O)[C@H](CC(C)C)NC(=O)[C@H](Cc3ccc(O)cc3)NC(=O)[C@H](CCCCN)NC(=O)[C@H](CO)NC(=O)[C@@H](N)CC(N)=O)CSSC[C@H](NC(=O)[C@H](CCCNC(=N)N)NC(=O)[C@H](Cc3ccc(O)cc3)NC(=O)CNC(=O)[C@H](CO)NC(=O)[C@@H]3CCCN3C2=O)C(=O)N[C@@H](CO)C(=O)N[C@@H]([C@@H](C)CC)C(=O)N[C@@H](C(C)C)C(=O)N[C@@H](CC(=O)O)C(=O)N[C@@H](CCCCN)C(=O)N[C@@H](CCC(N)=O)C(=O)N1)C(=O)N[C@@H](CCCCN)C(=O)N[C@@H](CCCCN)C(=O)N[C@@H](CCC(=O)O)C(=O)O [RhTx2] (H-NSKYLNNPCNGVTCPSGYRCSIVDKQCIKKE-OH; disulfide 9-20, 14-27; N-terminus and C-terminus assumed)
[3]; EC50 of RhTx2 relative to RhTx, apparent binding affinity much lower
  change in EC50, RhTx2 vs RhTx (fold): ~100 fold
[3]; TRPV1 vs TRPV2 and TRPV3, whole-cell, n = 4 per channel
  selectivity (in words): selective for TRPV1 channel
[3]; perfused from extracellular side, whole-cell recording, HEK293T
  TRPV1 activation (in words): robustly activated TRPV1
TRPV2
  current activation in TRPV2 compared with TRPV1 (in words): much smaller
TRPV3
  current activation in TRPV3 compared with TRPV1 (in words): much smaller
[5]
  steady state open probability in the desensitized state (in words): significantly lower than that of RhTx
[6]
  initial single-channel opening (in words): strong channel opening
